# Results as given in ChEMBL document CHEMBL4392843, “Structure and biological evaluation of new cyclic and acyclic laxaphycin-A type peptides” (Bioorg Med Chem, 2019).
# Activity calls are given as the source filed them. No cut-off for these calls is given here. Numbered stars: 1 amine (or outer) side, 2 acyl side, 3 side chain; on linkers, the order of the positions; unused ones are H or OH. Square brackets hold non-standard residues; d marks the D form. Peptide text beside a SMILES is read from it. dβ3hAhp = CCCCC[C@H](CC(=O)[*:2])N[*:1]; d(aIle) = CC[C@H](C)[C@@H](N)C(=O)O; Hyp = O=C(O)[C@@H]1C[C@@H](O)CN1; X1 = C/C=C(/N[*:1])C(=O)[*:2]; hSer = N[C@@H](CCO)C(=O)O
# Key:
# SH-SY5Y [1] = experiment: Effect on cell viability in human SH-SY5Y cells up to 10 uM after 1 hr by MTT assay; type: cell-based
# SH-SY5Y [2] = experiment: Cytotoxicity against human SH-SY5Y cells assessed as reduction in cell viability measured after 24 hrs by MTT assay; type: cell-based
# In short: (§1)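 SH-SY5Y cells (ATCC CRL2266) in DMEM/F-12 with 10% FBS, 1% glutamax and penicillin/streptomycin, 37 °C, 5% CO2. Compounds were added to the medium (0.01, 0.05, 0.1 and 1 µM listed) for 24 or 6 h. Cells were then given 500 µg/mL MTT for 1 h and solubilized in 5% SDS, with A595 read. Saponin death-control absorbance was subtracted. IC50 reported with 95% CI and R².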
# SH-SY5Y [3] = experiment: Induction of autophagy in human SH-SY5Y cells assessed as decrease in cytoplasmic p62 levels at 10 uM measured after 6 hrs by Western blot analysis; type: functional; details: in the assay text read “membrane” for “cytoplasmic”
# In short: (§2)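 SH-SY5Y cells were treated with 10 µM for 6 h and lysed in ice-cold hypotonic Tris buffer (pH 7.4) with 1% Triton X-100 and inhibitors. The cytosolic fraction was taken at 3000 rpm; membrane fraction came via nuclear extraction buffer. 20 µg protein was run on 10% SDS-PAGE with chemiluminescent detection. Read-outs were LC3II/LC3I ratio or % of untreated (p-mTOR, p62); three experiments in triplicate, blots run in duplicate.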
# SH-SY5Y [4] = experiment: Induction of autophagy in human SH-SY5Y cells assessed as phosphorylated mTOR level at 10 uM measured after 6 hrs by Western blot analysis (reference value: 100%); type: functional; in short: as §2
# SH-SY5Y [5] = experiment: Cytotoxicity against human SH-SY5Y cells assessed as reduction in cell viability measured after 24 hrs by LDH release assay; type: cell-based
# In short: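 SH-SY5Y cells in DMEM/F-12 with 10% FBS at 37 °C, 5% CO2, exposed to compounds in the medium for 24 h. LDH release was measured with a commercial LDH-cytotoxicity kit per its protocol as the viability indicator. IC50 reported with 95% CI and R².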
# SH-SY5Y [6] = experiment: Induction of autophagy in human SH-SY5Y cells assessed as increase in cytoplasmic p62 levels at 10 uM measured after 6 hrs by Western blot analysis; type: functional, cell-based; in short: as §2
# SH-SY5Y [7] = experiment: Cytotoxicity against human SH-SY5Y cells assessed as reduction in cell viability measured after 6 hrs by MTT assay; type: cell-based; details: for IC50: Homo sapiens, SH-SY5Y, 6 h; for Cytotoxicity call (toxic / non-toxic): sh-sy5y; in short: as §1
# SH-SY5Y [8] = experiment: Inhibition of reactive oxygen species production in human SH-SY5Y cells up to 10 uM measured after 1 hr by DCFH-DA dye based fluorescence assay; type: cell-based
# In short: (§3)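 SH-SY5Y cells were exposed to compounds (6 h; 1 h also run), washed in saline, and loaded with 20 µM DCF-DA for 30 min at 37 °C. They were then held 30 min at room temperature for de-esterification. DCF fluorescence was read at 475 nm excitation and 525 nm emission, expressed as % of diluent-treated controls, with four independent experiments in triplicate.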
# SH-SY5Y [9] = experiment: Induction of apoptosis in human SH-SY5Y cells assessed as increase in apoptotic cells at 10 uM measured after 6 hrs by Annexin V-FITC/propidium iodide staining based flow cytometry; type: cell-based
# In short: (§4)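 SH-SY5Y cells (1×10^6 per well) were treated with 10 µM for 6 h, washed in PBS, and stained with annexin V-FITC/propidium iodide in binding buffer for 15 min. Imaging flow cytometry counted 10000 events. Viable, apoptotic and necrotic populations are given as % of untreated cells, mean ± SEM of three independent experiments in triplicate.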
# SH-SY5Y [10] = experiment: Induction of autophagy in human SH-SY5Y cells assessed as LC3-2/LC3-1 ratio at 10 uM measured after 6 hrs by Western blot analysis (reference value: 2.6 +/- 0.3); type: functional
# SH-SY5Y [11] = experiment: Effect on mitochondrial membrane potential in human SH-SY5Y cells up to 10 uM measured after 6 hrs by TMRM assay
# SH-SY5Y [12] = experiment: Induction of apoptosis in human SH-SY5Y cells assessed as decrease in viable cells at 10 uM measured after 6 hrs by Annexin V-FITC/propidium iodide staining based flow cytometry; type: cell-based; in short: as §4
# SH-SY5Y [13] = experiment: Induction of apoptosis in human SH-SY5Y cells assessed as increase in necrotic cells at 10 uM measured after 6 hrs by Annexin V-FITC/propidium iodide staining based flow cytometry; type: cell-based; in short: as §4
# SH-SY5Y [14] = experiment: Inhibition of reactive oxygen species production in human SH-SY5Y cells up to 10 uM measured after 6 hrs by DCFH-DA dye based fluorescence assay relative to control; type: cell-based; parameters: scale not given: the % may be the effect or the level left; in short: as §3
# SH-SY5Y [15] = experiment: Effect on cell viability in human SH-SY5Y cells up to 10 uM after 6 hrs by MTT assay; type: cell-based
# SH-SY5Y [16] = experiment: Cytotoxicity against human SH-SY5Y cells assessed as decrease in cell viability at 10 uM measured after 6 to 24 hrs by MTT assay relative to control; type: cell-based
# SH-SY5Y [17] = experiment: Induction of autophagy in human SH-SY5Y cells assessed as increase in LC3-2/LC3-1 ratio at 10 uM measured after 6 hrs by Western blot analysis; type: functional, cell-based; in short: as §2
# [18] = Homo sapiens, SH-SY5Y, 24 h, read-out: IC50
SMILES,Activity (SH-SY5Y [1]),IC50 (SH-SY5Y [2]; [18]) [µM],Activity (SH-SY5Y [3]),Activity (SH-SY5Y [4]) [%],IC50 (SH-SY5Y [5]; [18]) [µM],Activity (SH-SY5Y [6]),IC50 (SH-SY5Y [7]) [µM],Activity (SH-SY5Y [8]),Activity (SH-SY5Y [9]),Ratio (SH-SY5Y [10]),Activity (SH-SY5Y [11]),Activity (SH-SY5Y [12]),Activity (SH-SY5Y [13]),Activity (SH-SY5Y [14]),IC50 (SH-SY5Y [2]; sh-sy5y),IC50 (SH-SY5Y [5]; sh-sy5y),Cytotoxicity call (toxic / non-toxic) (SH-SY5Y [7]),Activity (SH-SY5Y [15]),Activity (SH-SY5Y [16]) [%],Activity (SH-SY5Y [17])
C/C=C1/NC(=O)[C@H](CCO)NC(=O)C[C@@H](CCCCC)NC(=O)CNC(=O)[C@H](CC(C)C)NC(=O)[C@@H](C(C)C)NC(=O)[C@H]([C@@H](C)CC)NC(=O)[C@@H](CC(C)C)NC(=O)[C@@H](Cc2ccccc2)NC(=O)[C@H](CCO)NC(=O)[C@@H]2C[C@@H](O)CN2C1=O,Non-Toxic,5.6,Active,70.7,12.4,Active,3.7,Toxic,Non-Toxic,6.4,Toxic,Toxic,Non-Toxic,Toxic,–,–,–,–,–,–
C/C=C(/NC(=O)[C@H](CCO)NC(=O)C[C@H](N)CCCCC)C(=O)N1C[C@H](O)C[C@H]1C(=O)N[C@@H](CCO)C(=O)N[C@H](Cc1ccccc1)C(=O)N[C@H](CC(C)C)C(=O)N[C@H](C(=O)N[C@@H](C(=O)N[C@@H](CC(C)C)C(=O)O)[C@@H](C)CC)[C@@H](C)CC,Non-Toxic,–,Active,70.3,–,Active,–,Toxic,–,6.7,Toxic,–,–,40%,Toxic,Non-Toxic,Toxic,Non-Toxic,50,–
C/C=C1/NC(=O)[C@H](CCO)NC(=O)C[C@@H](CCCCC)NC(=O)CNC(=O)[C@H](CC(C)C)NC(=O)[C@@H]([C@@H](C)CC)NC(=O)[C@H]([C@@H](C)CC)NC(=O)[C@@H](CC(C)C)NC(=O)[C@@H](Cc2ccccc2)NC(=O)[C@H](CCO)NC(=O)[C@@H]2C[C@@H](O)CN2C1=O [LAXAPHYCIN A] (cyclo(G[dβ3hAhp][hSer][X1][Hyp][hSer][dF][dL]I[d(aIle)]L)),–,–,–,–,–,–,–,–,–,–,–,–,–,–,Non-Toxic,Non-Toxic,Non-Toxic,–,–,–
C/C=C(/NC(=O)[C@H](CCO)NC(=O)C[C@H](N)CCCCC)C(=O)N1C[C@H](O)C[C@H]1C(=O)N[C@@H](CCO)C(=O)N[C@H](Cc1ccccc1)C(=O)N[C@H](CC(C)C)C(=O)N[C@H](C(=O)N[C@@H](C(=O)O)[C@@H](C)CC)[C@@H](C)CC,–,–,–,–,–,–,–,–,–,–,–,–,–,–,Non-Toxic,Non-Toxic,Non-Toxic,–,–,–
C/C=C1/NC(=O)[C@H](CCO)NC(=O)C[C@@H](CCCCC)NC(=O)CNC(=O)[C@H](CC(C)C)NC(=O)[C@@H]([C@@H](C)CC)NC(=O)[C@H](C(C)C)NC(=O)[C@@H](CC(C)C)NC(=O)[C@@H](Cc2ccccc2)NC(=O)[C@H](CCO)NC(=O)[C@@H]2C[C@@H](O)CN2C1=O,–,0.6,15.8%,73.1,3.6,Active,1.3,–,Non-Toxic,–,Toxic,Toxic,Non-Toxic,–,–,–,–,–,–,Active
